From ChEMBL document CHEMBL1157166, “Synthesis, antimalarial activity, structure-activity relationship analysis of thieno-[3,2-b]benzothiazine S,S-dioxide analogs” (2008)

What was measured:
Assay type in all cases: functional
[1] = target: T1, Histidine-rich protein PFHRP-II (Plasmodium falciparum) (UniProt P05227); experiment: Inhibition of beta-hematin formation using synthetic hemin chloride; set-up: concentration or dose not given beside the values; details: concentration not given here
T1 sequence (whole entry): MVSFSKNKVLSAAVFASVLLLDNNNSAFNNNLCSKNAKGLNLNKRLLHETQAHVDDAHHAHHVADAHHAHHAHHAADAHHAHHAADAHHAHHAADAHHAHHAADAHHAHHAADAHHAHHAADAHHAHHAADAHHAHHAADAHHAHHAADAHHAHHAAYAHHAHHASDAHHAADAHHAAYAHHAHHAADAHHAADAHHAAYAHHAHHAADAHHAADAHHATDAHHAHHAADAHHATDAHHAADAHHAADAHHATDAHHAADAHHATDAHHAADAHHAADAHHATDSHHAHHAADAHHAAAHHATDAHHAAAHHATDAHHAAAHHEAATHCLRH
Summary of the method: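 Hemin chloride (4 mM in DMSO) was mixed in triplicate with compound in DMSO (50–5 mM as added); water or DMSO served as controls. Acetate buffer (0.2 M, pH 4.4) was added, then incubated at 37 °C for 48 h and centrifuged. The pellet was washed with DMSO, dissolved in 0.2 N NaOH and diluted 1:2 in 0.1 N NaOH. A405 was read and expressed as % inhibition of β-hematin formation.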

Plasmodium berghei [2] = experiment: Antiparasitic activity against Plasmodium berghei ANKA infected BALB/c mice (Mus musculus) after 18 hrs as reduced hemoglobin proteolysis
Summary of the method: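 Parasite extract: blood from P. berghei ANKA-infected mice (30–70% parasitemia); erythrocytes washed and lysed, then freed parasites freeze–thawed three times. Native mouse hemoglobin was incubated with extract, GSH and 0.2 M acetate buffer pH 5.4, with compound in DMSO, at 37 °C for 18 h. Leupeptin, pepstatin and chloroquine were references. Digestion was judged visually from the 14.4 kDa globin band on SDS–PAGE.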

Plasmodium berghei [3] = experiment: Antiparasitic activity as survival days against chloroquine-sensitive Plasmodium berghei ANKA infected NIH mice (Mus musculus) at 20 mg/kg intraperitoneal dose
Summary of the method: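 NIH mice (18–22 g) infected ip with 1 × 10⁷ P. berghei parasites; dosing started 2 h post-infection. Compound dissolved in DMSO (0.1 M stock), diluted in 2% Saline–Tween 20, given ip at 20 mg/kg once daily for 4 days. Chloroquine 25 mg/kg as positive control; saline-treated mice as untreated controls. Survival time after infection recorded versus control mice.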

Plasmodium berghei [4] = experiment: Antiparasitic activity as reduced parasitaemia against chloroquine-sensitive Plasmodium berghei ANKA infected NIH mice (Mus musculus) at 20 mg/kg intraperitoneal dose at day 4; set-up: scale not given: the % may be the effect or the level left
Summary of the method: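 Four-day suppressive test in NIH mice (18–22 g) infected ip with 1 × 10⁷ P. berghei. Dosing began 2 h post-infection: 20 mg/kg ip once daily for 4 days, from a 0.1 M DMSO stock diluted in 2% saline–Tween 20. Chloroquine at 25 mg/kg was the positive control. Day-4 parasitemia was read from Giemsa smears as a percentage versus saline-treated controls.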

inhibition [1] [%] | SMILES | inhibition (INH) (Plasmodium berghei [2]) [%] | Survival (Plasmodium berghei [3]) [days] | Activity (Plasmodium berghei [4]) [%]
< 5 | CCOC(=O)c1sc2c(c1N)S(=O)(=O)c1cc(Cl)ccc1N2c1ccccc1 | 0 | – | –
< 5 | CCOC(=O)c1sc2c(c1N)S(=O)(=O)c1ccc(Cl)cc1N2c1ccc(Cl)c(Cl)c1 | <5 | – | –
< 5 | CCOC(=O)c1sc2c(c1N)S(=O)(=O)c1cc(Cl)ccc1N2c1ccc(Cl)c(Cl)c1 | 0 | – | –
< 5 | CCOC(=O)c1sc2c(c1N)S(=O)(=O)c1cc(Cl)ccc1N2c1ccc(OC)cc1 | 0 | – | –
< 5 | CCOC(=O)c1sc2c(c1N)S(=O)(=O)c1cc(Cl)ccc1N2c1cccc(OC)c1 | 0 | – | –
< 5 | CCOC(=O)c1sc2c(c1N)S(=O)(=O)c1cc(Cl)ccc1N2c1ccccc1C | 0 | – | –
< 5 | CCOC(=O)c1sc2c(c1N)S(=O)(=O)c1cc(Cl)ccc1N2c1cccc(Cl)c1 | 0 | – | –
< 5 | CCOC(=O)c1sc2c(c1N)S(=O)(=O)c1ccc(Cl)cc1N2c1ccc(Cl)cc1 | 0 | – | –
< 5 | CCOC(=O)c1sc2c(c1N)S(=O)(=O)c1cc(Cl)ccc1N2c1cc(C)ccc1C | 0 | – | –
< 5 | CCOC(=O)c1sc2c(c1N)S(=O)(=O)c1cc(Cl)ccc1N2c1ccc(Cl)cc1 | 0 | – | –
– | CCN(CC)CCCC(C)Nc1ccnc2cc(Cl)ccc12 (stereo not drawn) [CHLOROQUINE] | 24.12 | 30 | 1.31
< 5 | CCOC(=O)c1sc2c(c1N)S(=O)(=O)c1ccc(Cl)cc1N2c1cccc(Cl)c1 | 0 | – | –
< 5 | CCOC(=O)c1sc2c(c1N)S(=O)(=O)c1cc(Cl)ccc1N2c1ccc(C)cc1 | 0 | – | –
– | CC(C)CC(=O)N[C@H](C(=O)N[C@H](C(=O)N[C@@H](CC(C)C)[C@@H](O)CC(=O)N[C@@H](C)C(=O)N[C@@H](CC(C)C)[C@@H](O)CC(=O)O)C(C)C)C(C)C [PEPSTATIN] | 92.94 | – | –
– | CC(=O)N[C@@H](CC(C)C)C(=O)N[C@@H](CC(C)C)C(=O)N[C@H](C=O)CCCNC(=N)N [LEUPEPTIN] | 89.06 | – | –

SMILES | inhibition [1] [%] | inhibition (INH) (Plasmodium berghei [2]) [%] | Survival (Plasmodium berghei [3]) [days] | Activity (Plasmodium berghei [4]) [%]
CCOC(=O)c1sc2c(c1N)S(=O)(=O)c1ccc(Cl)cc1N2c1ccccc1C | < 5 | 74.36 | 15.5 | 8.7
CCOC(=O)c1sc2c(c1N)S(=O)(=O)c1ccc(Cl)cc1N2c1ccccc1 | < 5 | 78.17 | 13 | 9.75
CCOC(=O)c1sc2c(c1N)S(=O)(=O)c1ccc(Cl)cc1N2c1cc(C)ccc1C | < 5 | 76.81 | 11.42 | 9.4
CCOC(=O)c1sc2c(c1N)S(=O)(=O)c1ccc(Cl)cc1N2c1ccc(OC)cc1 | < 5 | 37.01 | 11.6 | 11.21
CCOC(=O)c1sc2c(c1N)S(=O)(=O)c1ccc(Cl)cc1N2c1cccc(OC)c1 | < 5 | 55.96 | 12.16 | 11.6
CCOC(=O)c1sc2c(c1N)S(=O)(=O)c1ccc(Cl)cc1N2c1ccc(C)cc1 | < 5 | 64.98 | 10.8 | 15.7
